DNA FID counter: displaces DNA intercalator in HCV helicase counter-screen; DNA fluorescent intercalator displacement, fluorescence; inhibition, % at 7.9 µM; 290,000 tested, 0.17% active; in the data active = inhibition above about 37%;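 also: 0% = vehicle and 100% = reference compound; higher means more ethidium bromide displaced from hairpin DNA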
GPR7 antagonist: blocks human GPR7 receptor signaling; P48145; GPR7-expressing cells, fluorescence antagonist assay; inhibition, % at 4.4 µM; 290,000 tested, 1.1% active; AID 1861; in the data active = inhibition above about 16%, passing the limit was not always enough;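 also: cells stimulated with the agonist NPW; 0% = agonist with vehicle and 100% = vehicle without agonist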
Target sequence (P48145 whole entry, looked up): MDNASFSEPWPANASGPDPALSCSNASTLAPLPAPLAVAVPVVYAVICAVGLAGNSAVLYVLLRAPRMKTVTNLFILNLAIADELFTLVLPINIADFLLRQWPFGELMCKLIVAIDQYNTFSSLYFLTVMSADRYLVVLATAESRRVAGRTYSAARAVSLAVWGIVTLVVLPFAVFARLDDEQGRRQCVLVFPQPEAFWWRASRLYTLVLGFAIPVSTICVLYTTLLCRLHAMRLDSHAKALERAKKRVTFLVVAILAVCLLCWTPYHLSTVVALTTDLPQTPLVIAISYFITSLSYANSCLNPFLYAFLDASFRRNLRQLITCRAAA
HCV NS3 hel inh: blocks Hepatitis C virus NS3 helicase unwinding; NS3 helicase DNA unwinding, Cy5 molecular beacon fluorescence; inhibition, % at 10.9 µM; 290,000 tested, 0.56% active; AID 1800;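 active = inhibition above the mean of all tested compounds plus 3 SD, set per campaign, cut at about 35% in these data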;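 also: 0% = DMSO wells and 100% = thioflavine S control wells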
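Material: hepatitis C virus NS3 helicase domain fragment enzyme; measured by: Cy5 fluorescence, 0 and 60 min reads; control set: DMSO and thioflavine S; incubation: 60 min unwinding reaction at 25 °C after ATP addition; read-out basis: % inhibition from 60/0 min fluorescence ratio, DMSO 0%, thioflavine S 100%; repeats: singlicate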
ZTA DNA inh: blocks Epstein-Barr virus ZTA, an EBNA-1 counter-screen; P03206; ZTA-DNA binding, fluorescence polarization; inhibition, % at 11 µM; 320,000 tested, 0.15% active; in the data active = inhibition above about 33%
EBNA-1 inh: blocks EBNA-1 binding to DNA | inhibition, % at 14.8 µM | 300,000 tested, 0.34% active | EBNA-1 DNA binding, fluorescence polarization; in the data active = inhibition above about 28%
Zta DNA confirm: EBV ZTA DNA binding inhibition, confirmation | shares compounds with ZTA DNA inh | Zta-ZRE DNA binding, fluorescence polarization | inhibition, % at 11.1 µM | 320 tested, 30% active | AID 2361;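 active = mean inhibition across triplicate runs above the hit threshold derived for the original primary screen, cut at about 33% in these data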;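 also: 0% = Zta with DMSO and 100% = wells lacking Zta protein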
EBNA-1 counter: blocks EBNA-1 DNA binding in ZTA counter-screen; inhibition, % at 14.8 µM; fluorescence polarization; AID 2362; shares compounds with ZTA DNA inh; 320 tested, under 10 active; call rule not given here
* = called active by the depositor; x = no result shown. This is a sample that favours compounds with a hit; in the whole collection about 2% have one here.

SMILES | DNA FID counter | GPR7 antagonist | HCV NS3 hel inh | ZTA DNA inh | EBNA-1 inh | Zta DNA confirm | EBNA-1 counter
COc1cc2nc(N3CCN(c4cc(C)ccc4C)CC3)nc(N)c2cc1OC | 22.5 | -3.8 | -112.4 | 1.6 | 16.3 | x | x
COc1ccc(Nc2c(-c3ccc(OC)cc3)nc3cnccn23)cc1 | 1.7 | 4.3 | -5.6 | -9.8 | 1.3 | x | x
CCN(CC)CCOC(=O)c1ccc(N/C=C(/C#N)c2nc(-c3cccc(OC)c3)cs2)cc1 | 3.3 | -1.6 | -79.2 | 39.7* | -2.3 | 3.5 | -12.8
O=C(CCCN1C(=O)/C(=C\c2ccco2)SC1=S)Nc1ccc(O)cc1C(=O)O | 20.2 | 11.5 | 16.9 | 53.0* | 12.3 | 0.5 | 2.0
CCOC(=O)C1CCCN(CC(=O)Nc2nccs2)C1 (stereo unspecified) | -7.4 | -17.9 | 11.6 | -19.6 | 1.6 | x | x
COC(=O)c1ccc(NC(=O)c2ccc(NC(=O)c3ccco3)cc2)cc1 | -12.8 | -1.8 | -18.4 | 38.9* | 6.7 | 48.6* | 23.4
O=C(NCCCN1CCOCC1)c1ccc(/C=C2\Oc3ccccc3N(Cc3ccccc3F)C2=O)cc1 | 36.0 | -10.7 | -78.3 | 48.0* | -1.2 | 14.2 | -6.3
O=C(OCc1ccccc1)N1CCc2ccccc21 | -16.5 | -20.1 | -0.9 | 15.6 | -0.3 | x | x
CCOc1ccc(CN2C(=O)c3ccccc3C2C(=O)NC(C)CC)cc1OC (stereo unspecified) | -15.1 | -8.1 | -3.9 | -1.0 | 9.2 | x | x
COc1cccc(C2CC(=O)N3CN(c4ccccc4F)CSC3=C2C#N)c1 (stereo unspecified) | -21.0 | 6.7 | 14.0 | -5.5 | -2.0 | x | x
COc1cc(/C=C2\S/C(=N/S(=O)(=O)Cc3ccccc3)NC2=O)c([N+](=O)[O-])cc1OC | -6.3 | -6.0 | 24.3 | 39.0* | 12.7 | 8.2 | 10.9
O=c1[nH]c(Nc2ccccc2)cc2cc(Br)ccc12 | x | x | x | 40.8* | -6.2 | 2.2 | -5.0
Cc1ccccc1OCCNC(=O)/C=C/c1ccccc1 | -19.9 | -5.7 | 7.4 | 128.7* | -3.7 | -11.5 | -4.3
Cc1ccc(OCc2cc(C(=O)NC3CCOC3)no2)cc1C (stereo unspecified) | -7.9 | -8.4 | 11.4 | -8.9 | -7.5 | x | x
CN(C)c1ccc(N/C=C/C(=O)c2ccco2)cc1 | -13.5 | -12.6 | 24.6 | 91.1* | 15.4 | -0.3 | -3.8
CC1(C)Cc2nc3sc(C(=O)NCCCO)c(N)c3cc2CS1 | -10.7 | 2.2 | -6.1 | -22.1 | 2.5 | x | x
Cc1cccc(C(=O)O[C@@H]2[C@H](Cc3ccccc3)NS(=O)(=O)[C@H]3C[C@@H]4C=C[C@]23O4)c1 | x | x | x | -1.6 | x | x | x
COc1cc2c(-c3ccc4[nH]ccc4c3)c(-c3ccc(C#N)cc3)oc(=O)c2cc1OC | x | x | x | -8.9 | x | x | x
Cc1ccc(-c2nn(-c3ccccc3)cc2C(=O)O)o1 | -23.9 | -10.8 | 9.6 | 36.7* | 4.2 | -1.8 | -13.4
Cc1ccn(CC(C)C(=O)O)n1 (stereo unspecified) | 3.8 | -8.3 | -0.6 | 166.3* | -12.4 | 3.6 | 0.3
CC1(C)CC(=O)C=C(N2CCNCC2)C1 | -2.6 | 1.9 | 0.5 | -20.5 | 0.5 | x | x
O=C(Nc1cc(S(=O)(=O)N2CCOCC2)ccc1N1CCOCC1)c1ccc(Cl)nc1 | -10.6 | -9.2 | 4.3 | 33.5* | 7.4 | 5.3 | 4.7
CCOc1ccc(-n2c(=O)c3sccc3n(CC(=O)NC3CCCCC3)c2=O)cc1 | 0.1 | 3.6 | -0.2 | 12.4 | -16.0 | x | x
CN(C)c1cccc2c(S(=O)(=O)N3CCOCC3)cccc12 | -12.9 | -16.4 | 7.8 | -4.5 | 2.2 | x | x
COCCCN(C(=O)c1cc2c(s1)CCCCC2)c1c(N)n(Cc2ccccc2)c(=O)[nH]c1=O | x | x | x | 161.7* | 12.2 | 15.1 | 0.5
COc1ccc(Sc2nc3ccccc3n3c(C(F)(F)F)nnc23)cc1 | -1.2 | 3.0 | -0.1 | 46.9* | 7.1 | -4.2 | -2.7
CC(C)c1ccc(NC(=O)COc2ccc(S(=O)(=O)N3CCOCC3)cc2)cc1 | -5.3 | 5.8 | 9.0 | 35.5* | 2.5 | 18.4 | -9.6
NS(=O)(=O)c1ccc(NC(=O)c2cccc(N3C(=O)c4ccccc4C3=O)c2)cc1 | -5.1 | -12.1 | -59.0 | 61.4* | -1.8 | 58.4* | -0.9
CCOC(=O)c1ccccc1NC(=O)COC(=O)CCC1CCCC1 | x | x | x | -11.8 | x | x | x

Screens deposited in PubChem by The Scripps Research Institute Molecular Screening Center.
